In ChEMBL document CHEMBL4665760, “Rational Design and Synthesis of Methyl-β-d-galactomalonyl Phenyl Esters as Potent Galectin-8N Antagonists” (J Med Chem, 2020):
Active and inactive are the calls of the source. No cut-off for these calls is given here.

How the values were obtained:
[1] = biological target: T1, Galectin-8 (Homo sapiens, UniProt O00214); test: Binding affinity to N-terminal domain of human galectin-8 (8-154 residues) by ITC assay
T1 sequence (O00214 whole entry): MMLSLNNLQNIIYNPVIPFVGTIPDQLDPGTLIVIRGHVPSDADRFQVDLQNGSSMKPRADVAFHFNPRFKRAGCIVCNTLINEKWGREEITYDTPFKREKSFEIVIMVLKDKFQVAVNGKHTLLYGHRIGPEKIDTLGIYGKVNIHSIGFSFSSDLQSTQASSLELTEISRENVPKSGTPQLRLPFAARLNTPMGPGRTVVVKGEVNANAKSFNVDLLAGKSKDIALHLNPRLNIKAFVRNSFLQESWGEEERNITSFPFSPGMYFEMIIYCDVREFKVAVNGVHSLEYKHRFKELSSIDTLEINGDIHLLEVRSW
How it was run: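 Untagged galectin-8N (residues 8-154) was expressed in bacteria (IPTG induction 4 h, room temperature) and purified on lactosyl-Sepharose at 4 °C. Protein and ligand were in 20 mM Tris pH 7.5, 100 mM NaCl, 4 mM BME, 5% DMSO and degassed. Ligand (0.5 or 1 mM) was titrated into 100 µM protein over 20-25 × 2.5 µl injections, 150 s apart, at 298 K. Blank-corrected data were fitted to an independent-site model for Kd.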

[2] = biological target: T2, Galectin-8 (Homo sapiens) (UniProt O00214); test: Antagonist activity at galectin-8 in human SUM159PT cells assessed as reduction in galectin-8-induced IL-6 mRNA expression at 500 uM incubated for 24 hrs by real-time PCR analysis; assay type: cell-based
T2 sequence (whole entry): T1 sequence (O00214 whole entry)
How it was run: (§1)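 SUM159 triple-negative breast cancer cells grown in RPMI with 10% FBS and penicillin/streptomycin at 37 °C, 5% CO2. Cells seeded at 50000 cells/cm², then incubated 24 h with compound at 500 µM, with or without 50 nM galectin-8. Means ± SEM from experiments done in duplicates.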

[3] = biological target: T2, Galectin-8 (Homo sapiens); test: Antagonist activity at galectin-8 in human SUM159PT cells assessed as reduction in galectin-8-induced IL-8 mRNA expression at 500 uM incubated for 24 hrs by real-time PCR analysis; assay type: cell-based; how it was run: as §1
[4] = biological target: T2, Galectin-8 (Homo sapiens); test: Antagonist activity at galectin-8 in human SUM159PT cells assessed as reduction in galectin-8-induced IL-1beta mRNA expression at 500 uM incubated for 24 hrs by real-time PCR analysis; assay type: cell-based; how it was run: as §1
[5] = biological target: T2, Galectin-8 (Homo sapiens); test: Antagonist activity at galectin-8 in human SUM159PT cells assessed as reduction in galectin-8-induced IL-6 mRNA expression at 1 uM incubated for 24 hrs by real-time PCR analysis; assay type: cell-based; conditions: filed as antagonist
How it was run: (§2)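 SUM159 triple-negative breast cancer cells in RPMI/10% FBS at 37 °C, 5% CO2, seeded at 50000 cells/cm². Galectin-8 (50 nM) stimulated, with or without compound. Dose-response run at 1, 10, 100 and 500 µM.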

[6] = biological target: T2, Galectin-8 (Homo sapiens); test: Antagonist activity at galectin-8 in human SUM159PT cells assessed as reduction in galectin-8-induced IL-8 mRNA expression at 1 uM incubated for 24 hrs by real-time PCR analysis; assay type: cell-based; conditions: filed as antagonist; how it was run: as §2
[7] = biological target: T2, Galectin-8 (Homo sapiens); test: Potency index, ratio of Kd for lactose to Kd for test compound for binding affinity to N-terminal domain of human galectin-8 (8-154 residues) by ITC assay; conditions: filed as antagonist

COc1ccc(OC(=O)CC(=O)O[C@H]2[C@@H](O)[C@@H](CO)O[C@@H](OC)[C@@H]2O)cc1
Kd [1]: 9.47 µM

CO[C@@H]1O[C@H](CO)[C@H](O)[C@H](OC(=O)CC(=O)O)[C@H]1O
inhibition [2]: inactive
inhibition [3]: inactive
Antagonist activity [4]: inactive
Kd [1]: 33.6 µM

COc1cc(OC)cc(OC(=O)CC(=O)O[C@H]2[C@@H](O)[C@@H](CO)O[C@@H](OC)[C@@H]2O)c1
Kd [1]: 11 µM

CO[C@@H]1O[C@H](CO)[C@H](O)[C@H](OC(=O)CC(=O)Oc2ccc(Cl)cc2Cl)[C@H]1O
Kd [1]: 11.9 µM

COC(=O)CC(=O)O[C@H]1[C@@H](O)[C@@H](CO)O[C@@H](OC)[C@@H]1O
inhibition [2]: inactive
inhibition [3]: inactive
Antagonist activity [4]: inactive
Kd [1]: 24.9 µM

CO[C@@H]1O[C@H](CO)[C@H](O)[C@H](OC(=O)CC(=O)Oc2ccccc2)[C@H]1O
Kd [1]: 12.8 µM

CO[C@@H]1O[C@H](CO)[C@H](O)[C@H](OC(=O)CC(=O)Oc2ccc(F)cc2)[C@H]1O
inhibition ([2]; filed as antagonist): Active
inhibition ([3]; filed as antagonist): Active
Antagonist activity ([4]; filed as antagonist): Active
inhibition [5]: Active
Kd [1]: 5.72 µM
inhibition [6]: Active
Ratio [7]: 7

CC(=O)N[C@H]1[C@H]([C@H](O)[C@H](O)CO)O[C@@](O[C@H]2[C@@H](O)[C@@H](CO)O[C@@H](O[C@H]3[C@H](O)[C@@H](O)[C@H](O)O[C@@H]3CO)[C@@H]2O)(C(=O)O)C[C@@H]1O
Kd [1]: 2.3 µM

CO[C@@H]1O[C@H](CO)[C@H](O)[C@H](OC(=O)CC(=O)OCc2ccccc2)[C@H]1O
inhibition ([2]; filed as antagonist): Active
inhibition ([3]; filed as antagonist): Active
Antagonist activity ([4]; filed as antagonist): Active
inhibition [5]: Active
Kd [1]: 9.17 µM
inhibition [6]: Active
